Legend:
Escherichia coli [1] = experiment: Antimicrobial activity against Escherichia coli 70419002 after 20 hrs by broth microdilution method; type: functional; conditions: Escherichia coli, 70419002, 20 h
How it was run: (§1)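 Pathogens grown overnight on Columbia agar. Colonies suspended in 0.9% saline to OD 0.1, diluted 1:300 in 1% TSB, final (1-2) × 10^5 cfu/well. Peptides 2-fold serially diluted in 1% TSB from 128 to typically 0.5 μg/mL. Incubation at 37 °C; A595 read after 20 ± 2 h. MIC is the lowest concentration with absorbance not above medium only. Triplicate.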

Escherichia coli [2] = experiment: Antimicrobial activity against Escherichia coli Neumann after 20 hrs by broth microdilution method; type: functional; how it was run: as §1
Escherichia coli [3] = experiment: Antimicrobial activity against Escherichia coli 205024 after 20 hrs by broth microdilution method; type: functional; conditions: Escherichia coli, 205024, 20 h; how it was run: as §1
Klebsiella pneumoniae [4] = experiment: Antimicrobial activity against Klebsiella pneumoniae DSM 681 after 20 hrs by broth microdilution method; type: functional; conditions: DSM 681, 20 h; how it was run: as §1
Micrococcus luteus = experiment: Antibacterial activity against Micrococcus luteus ATCC 10240 after 20 hrs by broth microdilution assay; type: functional; conditions: ATCC 10240, 20 h
How it was run: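 Nutrient-broth overnight cultures diluted in 1% TSB; E. coli BL21AI 7.5 × 10^5 cells/well, M. luteus ATCC 10240 2 × 10^6 cells/well. Peptides serially 2-fold diluted in 1% TSB from 128 to typically 0.5 μg/mL. Incubation at 37 °C; A595 read after 20 ± 2 h. MIC is the lowest concentration with absorbance not above medium only. Triplicate.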

Klebsiella pneumoniae [5] = experiment: Antimicrobial activity against Klebsiella pneumoniae 63 after 20 hrs by broth microdilution method; type: functional; conditions: Klebsiella pneumoniae, 63, 20 h
How it was run: (§2)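 Pathogenic strains grown overnight on Columbia agar, colonies suspended in 0.9% saline to OD 0.1, diluted 1:300 in 1% TSB; final (1-2) × 10^5 cfu/well. Peptides 2-fold serially diluted in 1% TSB from 128 μg/mL, typically to 0.5 μg/mL. Incubated 37 °C, absorbance at 595 nm after 20 ± 2 h, in triplicate; MIC = lowest concentration with absorbance not exceeding medium only.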

Klebsiella pneumoniae [6] = experiment: Antimicrobial activity against Klebsiella pneumoniae ATCC 12657 after 20 hrs by broth microdilution method; type: functional; conditions: ATCC 12657, 20 h; how it was run: as §1
Acinetobacter baumannii [7] = experiment: Antimicrobial activity against Acinetobacter baumannii ICB 14067 after 20 hrs by broth microdilution method; type: functional; conditions: ICB 14067, 20 h; how it was run: as §1
Acinetobacter baumannii [8] = experiment: Antimicrobial activity against Acinetobacter baumannii ICB 14073 after 20 hrs by broth microdilution method; type: functional; conditions: ICB 14073, 20 h; how it was run: as §1
Acinetobacter baumannii [9] = experiment: Antimicrobial activity against Acinetobacter baumannii ICB 9250 after 20 hrs by broth microdilution method; type: functional; conditions: ICB 9250, 20 h; how it was run: as §1
Acinetobacter baumannii [10] = experiment: Antimicrobial activity against Acinetobacter baumannii M17 after 20 hrs by broth microdilution method; type: functional; conditions: M17, 20 h; how it was run: as §1
Enterobacter cloacae [11] = experiment: Antimicrobial activity against Enterobacter cloacae Ha088 after 20 hrs by broth microdilution method; type: functional; conditions: Ha088, 20 h; how it was run: as §1
Enterobacter cloacae [12] = experiment: Antimicrobial activity against Enterobacter cloacae Ha089 after 20 hrs by broth microdilution method; type: functional; conditions: Ha089, 20 h; how it was run: as §1
Enterobacter cloacae [13] = experiment: Antimicrobial activity against Enterobacter cloacae Ha185 after 20 hrs by broth microdilution method; type: functional; conditions: Ha185, 20 h; how it was run: as §2
Serum [14] = experiment: Stability in 25% mouse serum assessed as peptide-12 level at 75 ug/ml after 30 mins by MALDI-TOF-MS analysis; type: ADME, cell-free; conditions: 0.5 h
How it was run: (§3)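 Peptide at 75 μg/mL final in pooled mouse serum (undiluted or 25% v:v aqueous), 37 °C. Triplicate aliquots taken at 0, 30, 60, 120 and 240 min and precipitated with 3% TCA on ice for 10 min. Supernatant neutralized with NaOH and analysed by RP-HPLC on C18 with TFA-containing gradient. Amounts expressed relative to 0 min; metabolites identified by MALDI-TOF-MS.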

Serum [15] = experiment: Stability in 25% mouse serum assessed as peptide-13 level at 75 ug/ml after 30 mins by MALDI-TOF-MS analysis; type: ADME, cell-free; conditions: 0.5 h; how it was run: as §3
Serum [16] = experiment: Stability in 25% mouse serum assessed as peptide-12 level at 75 ug/ml after 2 hrs by MALDI-TOF-MS analysis; type: ADME, cell-free; how it was run: as §3
Serum [17] = experiment: Stability in 25% mouse serum assessed as peptide-13 level at 75 ug/ml after 2 hrs by MALDI-TOF-MS analysis; type: ADME, cell-free; how it was run: as §3
[18] = Stability in 100% mouse serum assessed as half life at 75 ug/ml by MALDI-TOF-MS analysis; type: ADME, cell-free; how it was run: as §3
[19] = Toxicity in human erythrocytes assessed as hemolytic activity at 600 ug/ml after 1 hr; type: cell-based; conditions: erythrocyte
How it was run: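 Peptides 2-fold serially diluted from 600 to 5 μg/mL in PBS (pH 7.4), mixed 1:1 with 2% washed human erythrocytes in PBS, 37 °C for 1 h. After centrifugation at 1000g, supernatant A405 read. Triton X-100 0.1% as positive control, PBS as negative control.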

HeLa = experiment: Cytotoxicity against human HeLa cells at 600 ug/ml after 24 hrs by MTT assay; type: cell-based
How it was run: (§4)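 HeLa (1.5 × 10^4/well, seeded overnight) or SH-SY5Y (2 × 10^4/well, differentiated 5 days with 10 μM trans-retinoic acid) in DMEM/Ham's F-12 with 5% or 15% FBS. Peptide added at 600 μg/mL for 24 h at 37 °C, 5% CO2. MTT 0.5 mg/mL for 4 h, then SDS/HCl for 16 h; A590 read against 650 nm. Normalized to PBS (100%); DMSO 12% as positive control.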

SH-SY5Y = experiment: Cytotoxicity against human SH-SY5Y cells at 600 ug/ml after 24 hrs by MTT assay; type: cell-based; how it was run: as §4
Enterobacter cloacae [20] = experiment: Antimicrobial activity against Enterobacter cloacae Ha89 after 20 hrs by broth microdilution method; type: functional; conditions: Ha89, 20 h; how it was run: as §1
Proteus vulgaris [21] = experiment: Antimicrobial activity against Proteus vulgaris ICB 9081 after 20 hrs by broth microdilution method; type: functional; conditions: ICB 9081, 20 h; how it was run: as §1
Proteus vulgaris [22] = experiment: Antimicrobial activity against Proteus vulgaris ICB 9095 after 20 hrs by broth microdilution method; type: functional; conditions: ICB 9095, 20 h; how it was run: as §1
Stenotrophomonas = experiment: Antimicrobial activity against Stenotrophomonas ICB 308054 after 20 hrs by broth microdilution method; type: functional; conditions: ICB 308054, 20 h; how it was run: as §1
Pseudomonas aeruginosa [23] = experiment: Antimicrobial activity against Pseudomonas aeruginosa 61118003 after 20 hrs by broth microdilution method; type: functional; conditions: Pseudomonas aeruginosa, 61118003, 20 h; how it was run: as §2
Pseudomonas aeruginosa [24] = experiment: Antimicrobial activity against Pseudomonas aeruginosa 60909001 after 20 hrs by broth microdilution method; type: functional; conditions: Pseudomonas aeruginosa, 60909001, 20 h; how it was run: as §2
Pseudomonas aeruginosa [25] = experiment: Antimicrobial activity against Pseudomonas aeruginosa 60811001 after 20 hrs by broth microdilution method; type: functional; conditions: Pseudomonas aeruginosa, 60811001, 20 h; how it was run: as §2
Pseudomonas aeruginosa [26] = experiment: Antimicrobial activity against Pseudomonas aeruginosa PAO1 after 20 hrs by broth microdilution method; type: functional; conditions: PAO1, 20 h; how it was run: as §2
Pseudomonas aeruginosa [27] = experiment: Antimicrobial activity against Pseudomonas aeruginosa ATCC 27853 after 20 hrs by broth microdilution method; type: functional; conditions: ATCC 27853, 20 h; how it was run: as §2
Pseudomonas aeruginosa [28] = experiment: Antimicrobial activity against Pseudomonas aeruginosa Walter after 20 hrs by broth microdilution method; type: functional; how it was run: as §2

Substance: H-VDKPPYLPRPRPPRRIYNR-NH2 [ONCOCIN]
- MIC (Escherichia coli [1]): 8 µg/mL
- MIC (Escherichia coli [2]): 2 µg/mL
- MIC (Escherichia coli [3]): 4 µg/mL
- MIC (Klebsiella pneumoniae [4]): 0.25 µg/mL
- MIC (Micrococcus luteus): 8 µg/mL
- MIC (Klebsiella pneumoniae [5]): 8 µg/mL
- MIC (Klebsiella pneumoniae [6]): 0.5 µg/mL
- MIC (Acinetobacter baumannii [7]): 1 µg/mL
- MIC (Acinetobacter baumannii [8]): 2 µg/mL
- MIC (Acinetobacter baumannii [9]): 0.5 µg/mL
- MIC (Acinetobacter baumannii [10]): 1 µg/mL
- MIC (Enterobacter cloacae [11]): 0.125 µg/mL
- MIC (Enterobacter cloacae [12]): 0.125 µg/mL
- MIC (Enterobacter cloacae [13]): 0.5 µg/mL
- Activity (Serum [14]): 10%
- Activity (Serum [15]): 10%
- Activity (Serum [16]): 20%
- Activity (Serum [17]): 20%
- half-life at 75 ug/ml [18]: 20 min
- Activity [19]: Non-toxic
- Activity (HeLa): Non-toxic
- Activity (SH-SY5Y): Non-toxic
- MIC (Enterobacter cloacae [20]): 0.25 µg/mL
- MIC (Proteus vulgaris [21]): 4 µg/mL
- MIC (Proteus vulgaris [22]): 4 µg/mL
- MIC (Stenotrophomonas): 32 µg/mL
- MIC (Pseudomonas aeruginosa [23]): 2 µg/mL
- MIC (Pseudomonas aeruginosa [24]): 2 µg/mL
- MIC (Pseudomonas aeruginosa [25]): 2 µg/mL
- MIC (Pseudomonas aeruginosa [26]): 2 µg/mL
- MIC (Pseudomonas aeruginosa [27]): 4 µg/mL
- MIC (Pseudomonas aeruginosa [28]): 8 µg/mL
